Most compounds without a hit are left out; they make up all but 4.7% or so of the library.
Jurkat NFkB inh: inhibitors of the PMA/ionomycin-induced NF-kB reporter in Jurkat cells; inhibition, % at 4 µM; PMA/ionomycin-induced NF-kB luciferase reporter, luminescence; hit rate 0.53% among 330,000; AID 435003; in the data active = inhibition above about 50%
aSyn UTR inh: MLPCN primary screen, SNCA 5' untranslated region. hit rate 0.82% among 300,000. inhibition, % (tested at 7.5 µM). alpha-synuclein 5'UTR reporter, inhibitor activity; in the data active = inhibition above about 60%;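 also: H4 neuroglioblastoma cells stably carrying SNCA 5'UTR luciferase fusion; 0% = DMSO wells and 100% = positive control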
VIM-2 inhibitor: blocks Pseudomonas aeruginosa VIM-2 metallo-beta-lactamase | purified VIM-2, nitrocefin hydrolysis, epi-absorbance fluorescence | inhibition, % at 5.6 µM | hit rate 0.89% among 290,000;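 active = inhibition above the mean of all tested compounds plus 3 SD, cutoff set per screening run, cut at about 7.5% in these data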;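 also: red hydrolysis product quenches plate fluorescence so inhibitors raise well fluorescence; 0% = enzyme with DMSO and 100% = DMSO without enzyme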
697 NFkB inh: lowers PMA/ionomycin-induced NF-kB signal in 697 B cells; 697 B-cell NF-kB luciferase reporter, 16 h; inhibition, % at 4 µM; hit rate 0.33% among 330,000; in the data active = inhibition above about 35%
Mdm2-MdmX inh: inhibitors of human Mdm2/MdmX interaction. hit rate 3% among 330,000. AID 485346. SaOS-2 split-luciferase Mdm2/MdmX complementation, luminescence. inhibition, % at 8 µM;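 active = inhibition of at least 50% at 8 µM in the primary screen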
IMP-1 inh: blocks Pseudomonas aeruginosa IMP-1 metallo-beta-lactamase; AID 1556; purified IMP-1, nitrocefin hydrolysis, epi-absorbance fluorescence; inhibition, % at 5.6 µM; hit rate 0.45% among 290,000;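 active = inhibition above the mean plus 3 SD of all compounds in the same screening run, cut at about 4.5% in these data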;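 also: 0% = IMP-1 with DMSO and 100% = DMSO wells lacking enzyme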
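Material – recombinant IMP-1 enzyme, purified · Amount – IMP-1 0.2 nM before substrate addition · Medium – HEPES buffer pH 7.1 with ZnSO4 and Brij 35 · Timing – 25 °C, 15 min preincubation, 25 min reaction · Measured by – plate fluorescence quenching by hydrolysis product, ex 480/em 530 nm · Read-out – percent enzyme inhibition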
Mdm2 MdmX conf: human Mdm2/MdmX binding inhibition, confirmed | shares compounds with Mdm2-MdmX inh | luminescent assay | inhibition, % at 8 µM | hit rate 55% among 10,000 | AID 489028; in the data active = inhibition above about 40%
Full FLuc ctr: counter-screen for Mdm2/MdmX inhibitors: full-length luciferase; shares compounds with Mdm2-MdmX inh; SaOS-2 full-length luciferase counterscreen, luminescence; inhibition, % at 8 µM; hit rate 77% among 6,200;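 active = mean inhibition at 8 µM reaching about 37%, which flags the compound as non-specific, limit read from the data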;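 also: p53-null SaOS-2 cells with luciferase driven by a doxycycline-inducible promoter; compound on cells about two nights before reading with doxycycline added after day one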
Starred values were filed as active, the others as inactive; / = no result shown.

SMILES	Jurkat NFkB inh	aSyn UTR inh	VIM-2 inhibitor	697 NFkB inh	Mdm2-MdmX inh	IMP-1 inh	Mdm2 MdmX conf	others
CCOc1ccc(N=C2NC(=O)SC2CC(=O)OC)cc1 (configuration not stated)	-7	3	-1	-1	12	-2	/
O=C(O)CC/C(=C\c1ccc(N2CCCC2)c([N+](=O)[O-])c1)c1nc2ccccc2s1	-9	-17	2	-10	-5	-2	/
N/C(=N\NC(=O)c1ccc(F)cc1)c1cc2ccccc2oc1=O	2	-1	-2	10	14	-3	/
O=c1c(Cl)c(Cl)cnn1Cc1ccc(F)cc1	2	-57	-1	-10	93*	-4	35
CN1CCN(C(=O)CCN2C(=O)/C(=C\c3ccc(F)cc3)SC2=S)CC1	12	/	/	-20	25	/	/
FC(F)(F)c1cccc(-c2nc3nc(Cl)c(Cl)nc3[nH]2)c1	-37	13	0	-12	80*	-1	75*	Full FLuc ctr=69*
CCCc1sc(N/N=C/c2ccccn2)nc1-c1ccc(Br)cc1	-49	82*	-5	-89	75*	-2	24
Cc1ccc(S(=O)(=O)N2CCN(c3nn(C)c(=O)n(C)c3=O)CC2)cc1C	-6	/	/	21	12	/	/
COc1cc(OC)cc(-c2c(C#Cc3ccsc3)c3cc(-c4ccc5c(c4)OCCO5)ccc3n2C)c1	-8	/	/	7	-9	/	/
CCOc1ccc(-n2c(=O)c3c4c(sc3n(CC(=O)NCc3ccco3)c2=O)CCC4)cc1	1	12	-1	-15	73*	0	0
NS(=O)(=O)c1ccc(CNC(=O)c2cc(-c3ccccn3)nc3ccc(Cl)cc23)cc1	0	-42	-3	10	51*	-4	14
O=C(CN(c1ccc(Br)cc1)S(=O)(=O)c1ccc(Cl)c([N+](=O)[O-])c1)NCCc1ccccc1	-7	-15	-3	3	34	-1	/
COc1ccc(C(=O)N/N=C(\Cc2ncc[nH]2)c2ccccc2)cc1	-11	-61	-2	-6	54*	-5	42*	Full FLuc ctr=26
COc1ccc(-c2cn3nc(SCC(=O)NCC4CCCO4)ccc3n2)cc1 (configuration not stated)	-58	-5	-1	-61	-39	-2	/
Cc1ccc(S(=O)(=O)Nc2ccc3c(c2)nc(CCN2CCCC2)n3C)cc1	-8	0	-1	-8	49	-2	/
Fc1ccccc1-c1nc2c(s1)CCc1onc(-c3ccc(Br)cc3)c1-2	16	-6	/	19	9	/	/
COc1ccc(OC)c(N(CC(N)=O)S(=O)(=O)c2ccc(OC)c(OC)c2)c1	5	-9	-6	14	19	-4	/
CCn1nc(C)c(CN2CCCCC2C(=O)Nc2ccc(Oc3cccnc3)cc2)c1C (configuration not stated)	-5	13	0	-5	17	-2	/
Cc1oc(-c2cccc(Cl)c2)nc1CN1CCC(C(=O)NCc2ccco2)CC1	6	-10	2	12	3	0	/
Cn1ncc(N=Cc2c(O)ccc3ccccc23)c1C(=O)Nc1cccc(Cl)c1	4	-27	-2	1	61*	-1	0
COc1cc(Cl)c(C)cc1NCC(=O)Nc1cccc(S(=O)(=O)N2CCCC2)c1	8	/	/	19	51*	/	14
O=C(N=Nc1c(O)[nH]c2ccccc12)c1cc(NS(=O)(=O)c2cccs2)cc(NS(=O)(=O)c2cccs2)c1	-7	-4	1	-1	77*	-1	31	Full FLuc ctr=80*
O=C1Nc2ccc(S(=O)(=O)NCCCO)c3cccc1c23	-4	14	0	-3	-18	-3	/
Cc1c(Cl)cccc1NC(=O)COC(=O)c1c2c(nc3ccccc13)CCN(Cc1ccccc1)C2	0	36	-1	11	38	0	/
Cc1ccc2c(c1)-c1c(ssc1=S)C(C)(C)N2C(=O)c1ccco1	15	32	-2	6	57*	-2	37
SMILES	Jurkat NFkB inh	aSyn UTR inh	VIM-2 inhibitor	697 NFkB inh	Mdm2-MdmX inh	IMP-1 inh	Mdm2 MdmX conf	others
O=C(Cc1ccc(-c2ccccc2)cc1)NCc1cccnc1	47	-48	-1	-15	42	2	/
COc1ccc(NC(=O)CSc2ccc3c(c2)OCCO3)cc1S(N)(=O)=O	-2	/	/	10	25	/	/
Cn1nnnc1Sc1ncnc2scc(-c3cccc4ccccc34)c12	-22	/	/	-56	97*	/	55*	Full FLuc ctr=22
O=S(=O)(c1cccc(Br)c1)N1CCN(c2ccnc3cc(Cl)ccc23)CC1	8	-2	-1	22	30	-5	/
O=C(NC(=S)N1CCCCC1CO)c1cccs1 (configuration not stated)	11	/	/	-13	-36	/	/
O=C(Nc1ccc(O)c2c(=O)cc(-c3cccc(Cl)c3)oc12)c1ccccc1Cl	-2	12	/	-18	91*	/	2
N#CC1=C(N)Oc2cc(N)ccc2C1c1cccc(F)c1 (configuration not stated)	47	-137	0	-38	54*	0	44*	Full FLuc ctr=65*
CCCCCCCn1c(NC(=O)CC)nc2ccccc21	-4	68*	-6	-10	77*	-3	42*	Full FLuc ctr=51*
COc1ccccc1CNC(=O)CCCNC(=O)c1ccc(Cl)cc1	-7	13	-1	-8	-23	-1	/
Cc1ccc(OCCN2C(=O)C(=O)c3cc(C)ccc32)cc1	5	-15	-2	0	62*	-2	61*	Full FLuc ctr=79*
O=C(Cc1ccccc1)NNC(=O)Nc1cccc(Cl)c1	6	-3	-5	-4	17	-2	/
CC1CCCCN1C(=O)CSc1nnc(-c2ccccc2O)o1 (configuration not stated)	-53	-84	-4	-103	-6	-4	/
CSc1cccc(NC(=O)C(=O)NCc2ccccc2)c1	-20	-14	-1	-30	26	-2	/
CCN(CC)CCN(C(=O)c1ccc2c(c1)OCCO2)c1nc2ccc(C)cc2s1	0	-45	0	10	0	-2	/
Cn1cc(/C=C2\SC(=S)N(N3CCOCC3)C2=O)c2ccccc21	5	1	-2	-6	50*	4.8*	6
COc1ccc2c(c1)CCC(C)N2S(=O)(=O)c1ccc(C2CNC(=O)C2)cc1 (configuration not stated)	12	-6	-3	6	13	-3	/
O=C(O)c1ccc(NCCc2ccc(Cl)cc2)c([N+](=O)[O-])c1	-14	7	0	12	14	-4	/
COC(=O)CSc1nc(C)cc(C(F)(F)F)c1C#N	-6	23	0	-2	9	-3	/

Bioassay records: PubChem, several laboratories
